Consider 6 molecules from ChEMBL document CHEMBL4400530, “Synthesis and structure-activity relationship studies of water-soluble β-cyclodextrin-glycyrrhetinic acid conjugates as potential anti-influenza virus agents” (Eur J Med Chem, 2019).

Values after ≈ are worked out from the molar mass of the structure shown. Active and inactive are the calls of the source. The calls are words filed in the database; no cut-off is given here.

The subject of data set [1] is Human alphaherpesvirus 1. The data set is described as follows: Antiviral activity against […] Herpes simplex virus 1 B2006 infected in African green monkey Vero cells assessed as reduction in viral titer after 72 hrs by crystal violet staining based assay. The data set is classed as functional, organism-based. The settings on record: Human alphaherpesvirus 1, B2006, Vero.

Data set [2] concerns Human alphaherpesvirus 1. The data set is described as follows: Antiviral activity against […] Herpes simplex virus 1 KOS infected in African green monkey Vero cells assessed as reduction in viral titer after 72 hrs by crystal violet staining based assay. The following applies: Human alphaherpesvirus 1, strain KOS. It is filed as functional, organism-based.

Data set [3] can be described thus: Lipophilicity, log P of the compound. The following applies: octanol/water. It is filed as physicochemical. In outline:
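Calculated value (AlogP, Ghose and Crippen octanol–water partition coefficient at 25 °C), computed in silico rather than measured.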

A short description of data set [4]: Solubility of the compound in water. The data set is classed as physicochemical. The following applies: buffer.
For the next data set, the system named is Human gammaherpesvirus 4. In words: Antiviral activity against EBV infected in human Raji cells assessed as reduction in viral genome copy numbers by qRT-PCR analysis. It is filed as functional, organism-based. The settings on record: human gammaherpesvirus 4, Raji. Background: Quantitative PCR measures a nucleic acid by following its amplification.
In the next data set the test system is MDCK. The data set is described as follows: Cytotoxicity against MDCK cells assessed as effect on cell viability at 50 uM measured after 36 hrs by CellTiter-Glo assay. It is filed as cell-based, Canis lupus familiaris. The settings on record: dog. In outline: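 MDCK cells (1 × 10⁴ per well) left to adhere 24 h at 37 °C, 5% CO₂. Medium then replaced with fresh medium containing compound at 50 μM, in triplicate. Controls received medium with 1% DMSO. Plates incubated 36 h at 37 °C, 5% CO₂, then viability read by CellTiter-Glo luminescence.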

Another data set concerns Influenza A virus. The data set is described as follows: Antiviral activity against Influenza A virus (A/WSN/33(H1N1)) infected in MDCK cells assessed as reduction in virus-induced cytopathic effect at 50 uM after 40 hrs by CellTiter-Glo assay. The data set is classed as functional, organism-based. The following applies: A/WSN/1933(H1N1). In outline:
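MDCK cells seeded, grown overnight, then infected with A/WSN/33 (H1N1) at MOI 0.1 in DMEM with 1% FBS, 2 μg/mL TPCK-treated trypsin and test compound (final DMSO 1%). Compounds screened at a single 50 μM concentration. Incubation 40 h, then viability read by CellTiter-Glo luminescence. Oseltamivir positive control, DMSO negative control. Virus stock titres determined in MDCK cells by Reed and Muench.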
In general terms: Damage to the host cells serves as the signal in cytopathic effect assays.

`CC(O)CNC(=O)[C@@]1(C)CC[C@]2(C)CC[C@]3(C)C(=CC(=O)[C@@H]4[C@@]5(C)CC[C@H](O)C(C)(C)[C@@H]5CC[C@]43C)[C@@H]2C1` (some centres not stated): the EC50 with Human alphaherpesvirus 1 [1] and in the data set with Human alphaherpesvirus 1 [2] was 4.95 µM in each case.
For `CC1(C)[C@@H](O)CC[C@]2(C)[C@H]3C(=O)C=C4[C@@H]5C[C@@](C)(C(=O)O)CC[C@]5(C)CC[C@@]4(C)[C@]3(C)CC[C@@H]12` [ENOXOLONE], the logP in data set [3] turned out to be 6.75. Also, the solubility in data set [4] was 10.6 µg/mL (≈ 22.5 µM). The EC50 in the data set with Human gammaherpesvirus 4 came out at 4 µM.
In the case of `CC(=O)OC[C@H]1O[C@@H]2O[C@H]3[C@H](OC(C)=O)[C@@H](OC(C)=O)[C@@H](O[C@H]4[C@H](OC(C)=O)[C@@H](OC(C)=O)[C@@H](O[C@H]5[C@H](OC(C)=O)[C@@H](OC(C)=O)[C@@H](O[C@H]6[C@H](OC(C)=O)[C@@H](OC(C)=O)[C@@H](O[C@H]7[C@H](OC(C)=O)[C@@H](OC(C)=O)[C@@H](O[C@H]8[C@H](OC(C)=O)[C@@H](OC(C)=O)[C@@H](O[C@H]1[C@H](OC(C)=O)[C@H]2OC(C)=O)O[C@@H]8COC(C)=O)O[C@@H]7COC(C)=O)O[C@@H]6COC(C)=O)O[C@@H]5Cn1cc(COCCOCCOCCOCCOCCOCCNC(=O)[C@@]2(C)CC[C@]5(C)CC[C@]6(C)C(=CC(=O)[C@@H]7[C@@]8(C)CC[C@H](O)C(C)(C)[C@@H]8CC[C@]76C)[C@@H]5C2)nn1)O[C@@H]4COC(C)=O)O[C@@H]3COC(C)=O`, the Activity result with MDCK was “Non-Toxic”. In the data set on Influenza A virus, the outcome was Active.
For `CC1(C)[C@@H](OCc2cn(C[C@H]3O[C@@H]4O[C@H]5[C@H](O)[C@@H](O)[C@@H](O[C@H]6[C@H](O)[C@@H](O)[C@@H](O[C@H]7[C@H](O)[C@@H](O)[C@@H](O[C@H]8[C@H](O)[C@@H](O)[C@@H](O[C@H]9[C@H](O)[C@@H](O)[C@@H](O[C@H]%10[C@H](O)[C@@H](O)[C@@H](O[C@H]3[C@H](O)[C@H]4O)O[C@@H]%10CO)O[C@@H]9CO)O[C@@H]8CO)O[C@@H]7CO)O[C@@H]6CO)O[C@@H]5CO)nn2)CC[C@]2(C)[C@H]3C(=O)C=C4[C@@H]5C[C@@](C)(C(=O)O)CC[C@]5(C)CC[C@@]4(C)[C@]3(C)CC[C@@H]12`, in that order: “Non-Toxic” and “Active”.
For `CC(=O)OC[C@H]1O[C@@H]2O[C@H]3[C@H](OC(C)=O)[C@@H](OC(C)=O)[C@@H](O[C@H]4[C@H](OC(C)=O)[C@@H](OC(C)=O)[C@@H](O[C@H]5[C@H](OC(C)=O)[C@@H](OC(C)=O)[C@@H](O[C@H]6[C@H](OC(C)=O)[C@@H](OC(C)=O)[C@@H](O[C@H]7[C@H](OC(C)=O)[C@@H](OC(C)=O)[C@@H](O[C@H]8[C@H](OC(C)=O)[C@@H](OC(C)=O)[C@@H](O[C@H]1[C@H](OC(C)=O)[C@H]2OC(C)=O)O[C@@H]8COC(C)=O)O[C@@H]7COC(C)=O)O[C@@H]6COC(C)=O)O[C@@H]5Cn1cc(COCCOCCNC(=O)[C@@]2(C)CC[C@]5(C)CC[C@]6(C)C(=CC(=O)[C@@H]7[C@@]8(C)CC[C@H](O)C(C)(C)[C@@H]8CC[C@]76C)[C@@H]5C2)nn1)O[C@@H]4COC(C)=O)O[C@@H]3COC(C)=O`, in that order: “Non-Toxic” and “Active”.
On to `CC1(C)[C@@H](O[C@H]2O[C@H](C(=O)O)[C@@H](O)[C@H](O)[C@H]2O[C@@H]2O[C@H](C(=O)O)[C@@H](O)[C@H](O)[C@H]2O)CC[C@]2(C)[C@H]3C(=O)C=C4[C@@H]5C[C@@](C)(C(=O)O)CC[C@]5(C)CC[C@@]4(C)[C@]3(C)CC[C@@H]12` [GLYCYRRHIZIN], for which the EC50 in the data set with Human gammaherpesvirus 4 was 30 µM.

As a reminder, the EC50 is the concentration that produces a half-maximal response. The logP is the decadic logarithm of the partition coefficient of the neutral form, usually between octanol and water. What is called solubility is the dissolved amount per volume that the medium holds.
